This passage reports Activity and EC50 results from ChEMBL document CHEMBL1157895, “Truxillic acid derivatives act as peroxisome proliferator-activated receptor gamma activators” (Bioorg Med Chem Lett, 2010).

Holding throughout (format): functional
For assay [1], the target named is T1, Peroxisome proliferator-activated receptor gamma (Homo sapiens) (UniProt P37231).
T1 sequence (whole entry): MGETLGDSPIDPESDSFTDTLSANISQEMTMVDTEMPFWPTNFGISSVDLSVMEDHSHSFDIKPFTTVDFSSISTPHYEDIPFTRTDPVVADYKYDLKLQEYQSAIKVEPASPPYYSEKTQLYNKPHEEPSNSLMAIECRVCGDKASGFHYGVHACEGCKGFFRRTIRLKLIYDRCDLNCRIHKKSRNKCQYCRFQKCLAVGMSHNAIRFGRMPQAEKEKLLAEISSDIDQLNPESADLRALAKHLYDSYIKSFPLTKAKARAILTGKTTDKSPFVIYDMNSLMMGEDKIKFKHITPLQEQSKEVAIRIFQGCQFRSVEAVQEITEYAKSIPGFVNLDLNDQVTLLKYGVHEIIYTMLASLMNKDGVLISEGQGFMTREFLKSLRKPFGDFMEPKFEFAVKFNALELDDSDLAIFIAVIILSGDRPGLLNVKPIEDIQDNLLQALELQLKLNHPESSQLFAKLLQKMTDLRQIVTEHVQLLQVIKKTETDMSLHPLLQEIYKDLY
Briefly: (§1) Agonist activity at human PPARgamma at 10 uM by Gal4 transactivation assay relative to pioglitazone. The method, boiled down:
(§2)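 Cell-based Gal4-hybrid transactivation assay with a luciferase reporter for human PPARγ. Compounds were tested at 10 µM. Activation is expressed relative to 1 µM pioglitazone, which was set as 100% activation. Values are the mean and standard deviation of at least three independent experiments.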

For assay [2], the target named is T2, Peroxisome proliferator-activated receptor delta (Homo sapiens) (UniProt Q03181).
T2 sequence (whole entry): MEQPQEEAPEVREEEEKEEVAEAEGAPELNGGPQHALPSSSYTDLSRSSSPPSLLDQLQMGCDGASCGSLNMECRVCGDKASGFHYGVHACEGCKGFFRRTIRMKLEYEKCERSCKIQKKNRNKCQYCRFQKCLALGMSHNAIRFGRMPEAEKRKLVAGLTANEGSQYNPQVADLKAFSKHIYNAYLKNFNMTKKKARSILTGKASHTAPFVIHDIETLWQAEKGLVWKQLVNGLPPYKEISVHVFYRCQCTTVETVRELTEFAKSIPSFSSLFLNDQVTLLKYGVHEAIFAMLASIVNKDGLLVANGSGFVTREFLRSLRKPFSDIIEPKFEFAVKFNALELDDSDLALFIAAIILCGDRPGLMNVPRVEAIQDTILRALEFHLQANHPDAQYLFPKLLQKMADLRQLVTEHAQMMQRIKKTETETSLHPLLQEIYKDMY
In words: Agonist activity at human PPARdelta at 10 uM by Gal4 transactivation assay relative to pioglitazone.

Assay [3] concerns the target T3, Peroxisome proliferator-activated receptor gamma (Homo sapiens, UniProt P37231).
T3 sequence (P37231 whole entry): T1 sequence (whole entry)
Briefly: Agonist activity at human PPARgamma by Gal4 transactivation assay. The procedure, abridged:
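Human PPARγ Gal4-hybrid luciferase reporter transactivation assay. EC50 was calculated from concentration-response data, with maximum activation taken at the highest tested concentration.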

The target in assay [4] is T4, Peroxisome proliferator-activated receptor alpha (Homo sapiens) (UniProt Q07869).
T4 sequence (whole entry): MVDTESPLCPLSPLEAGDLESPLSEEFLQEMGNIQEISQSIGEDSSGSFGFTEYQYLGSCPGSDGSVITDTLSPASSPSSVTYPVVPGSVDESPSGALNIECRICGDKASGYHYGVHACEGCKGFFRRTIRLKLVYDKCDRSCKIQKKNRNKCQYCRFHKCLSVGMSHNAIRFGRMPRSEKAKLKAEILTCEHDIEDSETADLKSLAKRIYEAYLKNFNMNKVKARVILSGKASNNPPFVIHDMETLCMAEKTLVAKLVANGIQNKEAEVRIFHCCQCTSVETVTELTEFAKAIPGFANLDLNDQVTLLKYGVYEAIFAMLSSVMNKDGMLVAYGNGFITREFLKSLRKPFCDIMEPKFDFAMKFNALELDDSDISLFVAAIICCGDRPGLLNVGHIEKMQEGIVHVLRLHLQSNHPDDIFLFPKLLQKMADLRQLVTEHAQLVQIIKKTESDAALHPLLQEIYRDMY
Briefly: Agonist activity at human PPARalpha at 10 uM by Gal4 transactivation assay relative to pioglitazone.

Assay [5] addresses T3, Peroxisome proliferator-activated receptor gamma. The description is as §1. The procedure, abridged: as §2

SMILES strings stand for the structures. Active and inactive are the calls of the source. The rule behind the calls is not given here.

For the molecule `CCCCCCCOC(=O)C1C(c2ccccc2)C(C(=O)O)C1c1ccccc1` (stereo not given), the Activity in assay [1] was found to be 153%. The result in assay [2] and in assay [4] was inactive. This molecule displayed an EC50 in assay [3] of 8.6 µM.

The molecule `Cc1ccccc1OC(=O)C1C(c2ccccc2)C(C(=O)O)C1c1ccccc1` (stereo not given) showed an Activity in assay [1] of 138%. For the same molecule, the result in assay [2] and in assay [4] was inactive. For the same molecule, a half-maximal effect in assay [3] (EC50) was put at 10 µM.

For the molecule `CC(C)CCOC(=O)C1C(c2ccccc2)C(C(=O)O)C1c1ccccc1` (stereo not given), the Activity in assay [1] was 71%. Besides, the result in assay [2] and in assay [4] was inactive. In assay [3], this molecule registered an EC50 of 4.8 µM.

Regarding `O=C(O)C1C(c2ccccc2)C(C(=O)Oc2ccc(O)cc2)C1c1ccccc1` (stereo not given), the EC50 result in assay [5] is “Not Active”. Moreover, the result in assay [2] and in assay [4] was inactive.

As for `O=C(O)C1C(c2ccccc2)C(C(=O)N2CCCCC2)C1c1ccccc1` (stereo not given), in assay [5], the EC50 entry was “Not Active”. The outcome in assay [2] and in assay [4] was inactive.

Molecule `Cc1cccc(OC(=O)C2C(c3ccccc3)C(C(=O)O)C2c2ccccc2)c1` (stereo not given) yielded an Activity in assay [1] of 123%. For the same molecule, the outcome in assay [2] and in assay [4] was inactive. In assay [3], this molecule showed an EC50 of 3.3 µM.

For the molecule `CCCCCCOC(=O)C1C(c2ccccc2)C(C(=O)O)C1c1ccccc1` (stereo not given), the Activity in assay [1] was found to be 66%. Moreover, the outcome in assay [2] and in assay [4] was inactive. Also, the EC50 in assay [3] is 3.6 µM.

For the molecule `COC(=O)C1C(c2ccccc2)C(C(=O)OCc2ccccc2)C1c1ccccc1` (stereo not given), the half-maximal effective concentration (EC50) result in assay [5] is recorded as “Not Active”. For the same molecule, the outcome in assay [2] and in assay [4] was inactive.

For `O=C(O)C1C(c2ccccc2)C(C(=O)OCCO)C1c1ccccc1` (stereo not given), in assay [5], the half-maximal effective concentration (EC50) entry is reported as “Not Active”. The result in assay [2] and in assay [4] was inactive.

As to `O=C(O)C1C(c2ccccc2)C(C(=O)O)C1c1ccccc1` (stereo not given), in assay [5], the EC50 entry is recorded as “Not Active”. Further, the result in assay [2] and in assay [4] was inactive.

In assay [1], `CCCCCCCCOC(=O)C1C(c2ccccc2)C(C(=O)O)C1c1ccccc1` (stereo not given) gave an Activity of 100%. Further, the outcome in assay [2] and in assay [4] was inactive. The same molecule gave an EC50 in assay [3] of 9.3 µM.

For `O=C(O)C1C(c2ccccc2)C(C(=O)N2CCOCC2)C1c1ccccc1` (stereo not given), in assay [5], the EC50 entry is on record as “Not Active”. The result in assay [2] and in assay [4] was inactive.

`CCC(C)OC(=O)C1C(c2ccccc2)C(C(=O)O)C1c1ccccc1` (stereo not given) registered an Activity in assay [1] of 23%. Further, the result in assay [2] and in assay [4] was inactive. Further, the EC50 in assay [3] is > 10 µM.

Consider `COC(=O)C1C(c2ccccc2)C(C(=O)OC)C1c1ccccc1` (stereo not given), for which the EC50 result in assay [5] is reported as “Not Active”. For the same molecule, the outcome in assay [2] and in assay [4] was inactive.

Regarding `CC(C)OC(=O)C1C(c2ccccc2)C(C(=O)O)C1c1ccccc1` (stereo not given), the EC50 entry in assay [5] is “Not Active”. The outcome in assay [2] and in assay [4] was inactive.

As to `O=C(O)C1C(c2ccccc2)C(C(=O)OCCCO)C1c1ccccc1` (stereo not given), the EC50 entry in assay [5] is “Not Active”. Also, the outcome in assay [2] and in assay [4] was inactive.
